Most compounds without a hit are left out; they make up all but 0.72% or so of the library.
STK33 inh – inhibitors of human STK33 kinase; 320,000 tested, 0.073% active; purified STK33, MBP phosphorylation, ADP-Glo luminescence; inhibition, % at 10 µM; AID 2661; Q9BYT3;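 active means inhibition at or above 25%, using the most active replicate where run in duplicate; inactive means inhibition below 25%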
Target sequence (Q9BYT3 whole entry, looked up): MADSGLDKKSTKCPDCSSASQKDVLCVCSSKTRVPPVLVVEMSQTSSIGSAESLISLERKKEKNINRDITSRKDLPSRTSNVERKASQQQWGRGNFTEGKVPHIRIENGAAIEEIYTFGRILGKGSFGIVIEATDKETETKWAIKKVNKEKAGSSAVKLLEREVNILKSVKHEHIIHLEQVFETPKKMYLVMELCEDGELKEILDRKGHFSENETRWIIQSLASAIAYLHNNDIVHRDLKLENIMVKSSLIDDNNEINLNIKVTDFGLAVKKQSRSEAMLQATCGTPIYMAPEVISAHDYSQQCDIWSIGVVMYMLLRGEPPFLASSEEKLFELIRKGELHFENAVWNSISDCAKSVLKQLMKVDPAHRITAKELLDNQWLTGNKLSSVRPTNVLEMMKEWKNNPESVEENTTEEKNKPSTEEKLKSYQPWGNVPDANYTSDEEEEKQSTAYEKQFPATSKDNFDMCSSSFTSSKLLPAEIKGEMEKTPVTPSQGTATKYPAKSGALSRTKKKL
GSK3 alpha inh – blocks human GSK-3 alpha kinase | P49840 | ADP-Glo luminescence, 60 min | inhibition, % at 10 µM | 320,000 tested, 0.1% active;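 active means more than half of replicates show inhibition above 20%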;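 further: GST-tagged GSK-3 alpha with peptide substrate and 25 µM ATP; 0% = DMSO neutral wells and 100% = GW8510 positive control wells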
Yeast superoxide – caloric restriction mimetics inhibiting age-related superoxide in yeast. 330,000 tested, 0.18% active. superoxide response (% of plate mean), % at 10 µM. S. cerevisiae aged cells, superoxide DHE fluorescence; hits give low values;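 active means superoxide response under a set limit, about three screen SD below normal, cut at about 65% in these data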;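 further: yeast aged for seven days with compound at 30 °C before DHE staining; 100% = average MFI of all compound-treated wells on the plate with controls excluded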
GSK3beta inhib – human GSK3beta kinase inhibition | GST-GSK3beta kinase, ADP-Glo luminescence, 60 min; hits give low values | activity score (negative = inhibition), % at 10 µM | 300,000 tested, 0.038% active;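 active means more than half of replicate wells score below -50%, meaning over 50% inhibition versus plate controls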;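 further: 0% = median DMSO wells and -100% = median GW8510 positive control wells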
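Test system: GST-tagged human GSK3beta kinase, cell-free; evaluation: activity score scaled between in-plate DMSO and GW8510 controls; measured by: ADP-Glo luminescence; incubation: 60 min reaction, RT; benchmarks: DMSO and 20 µM GW8510; reagent: peptide substrate plus 25 µM ATP (final); medium: Tris/MgCl2 kinase buffer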
PolyA inhibitor – inhibitors of polyadenylation in S. cerevisiae | activity score, % at 12 µM | 300,000 tested, 0.02% active | AID 1875 | S. cerevisiae SKY197-pL101 polyadenylation reporter, beta-gal luminescence; efflux-impaired pdr1/pdr3 knockout yeast; score 100 = 6 SD above DMSO;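 active means lowest replicate activity score at least 50, where 100 means six control SD above control mean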;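 further: yeast exposed to compound for 9 h at 30 °C; higher score means more reporter readthrough which indicates perturbed polyadenylation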
AI-2 QS mod – Vibrio harveyi AI-2 quorum sensing modulation | Vibrio harveyi JMH597 AI-2 luminescence/OD600 ratio, 9 h; hits give low values; strain lacks LuxN and CqsS sensors; 0 = neutral-control median | activity change, % at 7.5 µM | 300,000 tested, 0.4% active; in the data active means activity change below about -75%, passing the limit was not always enough;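 further: luminescence divided by OD600 gain over 9 h not by final OD600 alone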
* hit, by the source's call.

What do the screens show for `O=C(CSc1nnc(SCc2ccccc2)s1)N/N=C/c1ccc(C(=O)O)cc1`?
STK33 inh: -1; GSK3 alpha inh: 53*; Yeast superoxide: 94; GSK3beta inhib: -16; PolyA inhibitor: 3; AI-2 QS mod: 19

How did CN(C)S(=O)(=O)Nc1ccc(Oc2ccccc2)cc1 do in these assays?
STK33 inh: -1; GSK3 alpha inh: -3; Yeast superoxide: 85; GSK3beta inhib: 2; PolyA inhibitor: -6; AI-2 QS mod: -93*

What do the screens show for `Clc1ccccc1CSc1nnc(-c2ccncc2)o1`?
STK33 inh: 0; GSK3 alpha inh: 54*; Yeast superoxide: 101; GSK3beta inhib: 1; PolyA inhibitor: 2; AI-2 QS mod: -31

How did O=C(N/N=C/c1sc2ccccc2c1O)c1ccccc1 do in these assays?
STK33 inh: -1; GSK3 alpha inh: -2; Yeast superoxide: 99; GSK3beta inhib: -3; PolyA inhibitor: 18; AI-2 QS mod: -81*

Results for Cc1cc(C)c2nc(NC(=O)CN3C(=O)NC4(CCCC4)C3=O)sc2c1 ?
GSK3 alpha inh: -5; Yeast superoxide: 79; GSK3beta inhib: 2; PolyA inhibitor: -14; AI-2 QS mod: -30

How did COc1cc(C2c3sc(=O)[nH]c3SC3C4CCC(C4)C23)ccc1O (stereo not given) do in these assays?
STK33 inh: 1; GSK3 alpha inh: 78*; Yeast superoxide: 98; GSK3beta inhib: 3; PolyA inhibitor: 2; AI-2 QS mod: 5

What do the screens show for `Cc1c(CN(C)C)c2c(n1C)C(=O)c1ccc(Br)cc1-2`?
STK33 inh: 1; GSK3 alpha inh: 55*; Yeast superoxide: 101; GSK3beta inhib: -37; PolyA inhibitor: -8; AI-2 QS mod: 10

What do the screens show for `CCCCC(CC)CN=C(N)NC(N)=NCCCCCCN=C(N)NC(N)=NCC(CC)CCCC` (stereo not given)?
STK33 inh: 29*; GSK3 alpha inh: 20; Yeast superoxide: 76

What do the screens show for `O=c1cc(-c2ccncc2)oc2c1ccc1ccccc12`?
STK33 inh: 1; GSK3 alpha inh: 54*; Yeast superoxide: 104; GSK3beta inhib: -1; PolyA inhibitor: 5; AI-2 QS mod: 5

What do the screens show for `Cc1ccc(CC(=O)Nc2ccc(S(=O)(=O)Nc3nccc(C)n3)cc2)cc1`?
STK33 inh: -1; GSK3 alpha inh: -3; Yeast superoxide: 96; GSK3beta inhib: 1; PolyA inhibitor: 17; AI-2 QS mod: 6

How did Cc1ccc(NC(=O)COc2ncnc3sccc23)cc1S(=O)(=O)N(C)C do in these assays?
STK33 inh: 0; GSK3 alpha inh: 0; Yeast superoxide: 104; GSK3beta inhib: -3; PolyA inhibitor: 1; AI-2 QS mod: -78*

How did COC(=O)c1ccc(CNC(=O)c2ccc(COc3ccccc3)cc2)cc1 do in these assays?
STK33 inh: 0; GSK3 alpha inh: 0; Yeast superoxide: 97; GSK3beta inhib: 0; PolyA inhibitor: 16; AI-2 QS mod: 4

What do the screens show for `O=C(c1ccc(F)cc1F)N1CCN(c2n[nH]c(=O)[nH]c2=O)CC1`?
STK33 inh: 1; GSK3 alpha inh: -1; Yeast superoxide: 123; GSK3beta inhib: 5; PolyA inhibitor: 20; AI-2 QS mod: 16

How did COc1ccc(-c2oc3ncnc(NCCCN(C)C)c3c2-c2ccc(OC)cc2)cc1 do in these assays?
STK33 inh: 38*; GSK3 alpha inh: 5; Yeast superoxide: 103; GSK3beta inhib: -4; PolyA inhibitor: 16; AI-2 QS mod: 9

How did Nc1nonc1-n1nnc(C(=O)N/N=C/c2ccccc2F)c1-c1cccs1 do in these assays?
STK33 inh: 2; GSK3 alpha inh: 64*; Yeast superoxide: 84; GSK3beta inhib: 0; PolyA inhibitor: -10; AI-2 QS mod: 20

Results for CCOc1nc2c(c(-c3cccs3)c1C#N)Cc1ccccc1-2 ?
STK33 inh: 0; GSK3 alpha inh: 1; Yeast superoxide: 99; GSK3beta inhib: 0; PolyA inhibitor: 23; AI-2 QS mod: 29

What do the screens show for `COc1ccc(NC(=O)CSc2nccn2Cc2ccco2)cc1`?
STK33 inh: -1; GSK3 alpha inh: -1; Yeast superoxide: 99; GSK3beta inhib: -1; PolyA inhibitor: 15; AI-2 QS mod: 0

What do the screens show for `CSc1ccccc1OCc1cc(C(=O)NC(C)c2cnn(C)c2)no1` (stereo not given)?
STK33 inh: -2; GSK3 alpha inh: -1; Yeast superoxide: 109; GSK3beta inhib: 3; PolyA inhibitor: 2; AI-2 QS mod: -33

How did O=C(NCC1CCCO1)C(=O)N/N=C/c1cc(Cl)ccc1O (stereo not given) do in these assays?
STK33 inh: -2; GSK3 alpha inh: 0; Yeast superoxide: 107; GSK3beta inhib: 0; PolyA inhibitor: 22; AI-2 QS mod: -90*

What do the screens show for `CN(C(=O)CSc1nc(O)cc(=O)n1C1CCCC1)c1ccccc1`?
STK33 inh: -1; GSK3 alpha inh: -5; Yeast superoxide: 99; GSK3beta inhib: 0; PolyA inhibitor: 8; AI-2 QS mod: -1

Results for O=C(Cc1ccccc1)NNC(=S)NC(=O)c1cccs1 ?
STK33 inh: 1; GSK3 alpha inh: -2; Yeast superoxide: 94; GSK3beta inhib: -5; PolyA inhibitor: -38; AI-2 QS mod: -83*

How did COC(=O)c1ccc(NC(=O)Cn2nc(C)c3ccccc3c2=O)cc1 do in these assays?
STK33 inh: -18; GSK3 alpha inh: 1; Yeast superoxide: 97; GSK3beta inhib: 2; PolyA inhibitor: 11; AI-2 QS mod: -96*

Results for CC(=O)c1c(C)nc2ccc([N+](=O)[O-])cc2c1-c1ccccc1 ?
STK33 inh: -1; GSK3 alpha inh: -1; Yeast superoxide: 104; GSK3beta inhib: -4; PolyA inhibitor: -14; AI-2 QS mod: 80

What do the screens show for `CCCN(CCC)CCCNc1ccc2nnc(-c3ccc(F)cc3)n2n1`?
STK33 inh: 2; GSK3 alpha inh: 56*; Yeast superoxide: 101; GSK3beta inhib: -44; PolyA inhibitor: 4; AI-2 QS mod: 27

Results for CCOc1cccc(NC(=O)c2cccc(F)c2)c1 ?
STK33 inh: -1; GSK3 alpha inh: -2; Yeast superoxide: 95; GSK3beta inhib: 0; PolyA inhibitor: -9; AI-2 QS mod: 15

What do the screens show for `CN(C)c1ccc(/C=C/c2ccc3ccccc3[n+]2C)cc1`?
STK33 inh: 10; GSK3 alpha inh: 16; Yeast superoxide: 97; GSK3beta inhib: 4; PolyA inhibitor: -14; AI-2 QS mod: -92*

Results for Fc1cccc(Nc2nc(-c3ccncc3)nc3ccccc23)c1 ?
STK33 inh: -1; GSK3 alpha inh: 0; Yeast superoxide: 85; GSK3beta inhib: -75*; PolyA inhibitor: -49; AI-2 QS mod: 11
